In one assay the test system is Human betaherpesvirus 5. Kind of assay: Concentration required to reduce viral plaque formation by Human Cytomegalovirus (HCMV) (strain AD-169) in MRC-5 cells. Format: functional, organism-based. The settings on record: Human betaherpesvirus 5, MRC5.
In the next assay the test system is MRC5. The experiment in a line: Concentration required to reduce MRC-5 cell growth by 50%. Format: functional. Conditions: Homo sapiens. A digest of the protocol: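 MRC-5 fibroblasts seeded at 5 × 10³ cells/well, left to proliferate 24 h, then exposed to different concentrations of test compound (duplicate). After 3 days at 37 °C in 5% CO₂, cell number counted with a Coulter counter.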

IC50 and CC50 data for 41 compounds are collected here from ChEMBL document CHEMBL1133624, “Benzothiadiazine dioxide dibenzyl derivatives as potent human cytomegalovirus inhibitors: synthesis and comparative molecular field analysis” (J Med Chem, 2000).

Each structure is given as a SMILES string. pIC50: −log10 of the molar value. Bounds are passed on as bounds.

One may read the pIC50 as −log10 of the IC50, conventionally taken in molar units. The low end stands for a high IC50, the high end for a low IC50. As usually defined, the CC50 is the concentration giving 50% cytotoxicity. `O=S1(=O)N=C(OCc2ccccc2)c2ccccc2N1Cc1ccc(Cl)c(Cl)c1` showed a pIC50 in the assay with Human betaherpesvirus 5 of 4.59. For the same compound, the CC50 with MRC5 was more than 56 µM.

Take `O=S1(=O)N=C(OCc2ccc(C(F)(F)F)cc2)c2ccccc2N1Cc1ccc(C(F)(F)F)cc1`: the pIC50 with Human betaherpesvirus 5 was 4.64. This compound also showed a CC50 in the assay on MRC5 of more than 48 µM.

Consider `O=C1c2ccccc2N(Cc2ccccc2)S(=O)(=O)N1Cc1ccccc1Cl`, for which, in the assay on Human betaherpesvirus 5, the pIC50 is 4.92. Further, in the assay on MRC5, the CC50 is more than 60 µM.

Regarding `Cc1ccc(CN2c3ccccc3C(=O)N(Cc3ccccc3)S2(=O)=O)cc1`, the pIC50 in the assay on Human betaherpesvirus 5 is 5.60. The same compound gave a CC50 with MRC5 of more than 63 µM.

Consider `O=C(CN1c2ccccc2C(=O)N(Cc2ccccc2)S1(=O)=O)c1ccccc1`, for which the pIC50 with Human betaherpesvirus 5 was 4.61. The compound further came in with a CC50 in the assay on MRC5 of more than 61 µM.

The compound `Cc1ccc(C(=O)CN2c3ccccc3C(=O)N(Cc3ccccc3)S2(=O)=O)cc1` had a pIC50 with Human betaherpesvirus 5 of 5.55. The CC50 with MRC5 was more than 59 µM.

In the assay on Human betaherpesvirus 5, `C#CCCN1c2ccccc2C(=O)N(Cc2ccccc2)S1(=O)=O` had a pIC50 of 4.12. This compound returned a CC50 with MRC5 of 77 µM.

Turning to `O=S1(=O)N=C(OCc2ccccc2)c2ccccc2N1Cc1ccccc1`, the pIC50 in the assay on Human betaherpesvirus 5 is 5.10. This compound yielded a CC50 with MRC5 of more than 66 µM.

Compound `Nc1nc2c(ncn2COC(CO)CO)c(=O)[nH]1` [GANCICLOVIR] gave a pIC50 with Human betaherpesvirus 5 of 5.23. This compound also came in with a CC50 in the assay with MRC5 of more than 98 µM.

Take `O=C1c2ccccc2N(Cc2ccccc2)S(=O)(=O)N1Cc1ccc(Cl)cc1`: in the assay on Human betaherpesvirus 5, the pIC50 was 5.22. This compound also came in with a CC50 in the assay on MRC5 of more than 60 µM.

As for `O=C1c2ccccc2N(Cc2cccc3ccccc23)S(=O)(=O)N1Cc1ccccc1`, in the assay on Human betaherpesvirus 5, the pIC50 is 4.94. The CC50 in the assay with MRC5 is more than 58 µM.

Compound `N#Cc1ccc(CN2c3ccccc3C(=O)N(Cc3ccccc3)S2(=O)=O)cc1` gave a pIC50 in the assay on Human betaherpesvirus 5 of 5.10. Further, the CC50 with MRC5 was more than 62 µM.

`COc1ccc(CN2c3ccccc3C(=O)N(Cc3ccccc3)S2(=O)=O)cc1` gave a negative logarithm of the IC50 (pIC50) with Human betaherpesvirus 5 of 5.15. This compound registered a CC50 in the assay on MRC5 of more than 61 µM.

In the assay on Human betaherpesvirus 5, `O=C1c2ccccc2N(Cc2cccnc2)S(=O)(=O)N1Cc1ccccc1` gave a pIC50 of 4.88. Also, the midpoint of cytotoxicity in the assay on MRC5, the CC50, lay at 66 µM.

Take `O=C1c2ccccc2N(Cc2ccc(Cl)cc2)S(=O)(=O)N1Cc1ccccc1`: the pIC50 in the assay on Human betaherpesvirus 5 is 5.44. The compound also yielded a half-maximal cytotoxic concentration (CC50) in the assay on MRC5 of more than 60 µM.

In the case of `O=C1c2ccccc2N(Cc2cccc(Cl)c2)S(=O)(=O)N1Cc1ccccc1`, the pIC50 in the assay on Human betaherpesvirus 5 is 5.44. Also, in the assay with MRC5, the CC50 is more than 60 µM.

In the case of `Cc1ccc(CN2c3ccccc3C(OCc3ccccc3)=NS2(=O)=O)cc1`, the pIC50 in the assay on Human betaherpesvirus 5 is 5.00. In addition, the CC50 in the assay with MRC5 was more than 63 µM.

The compound `O=C1c2ccccc2N(Cc2ccc([N+](=O)[O-])cc2)S(=O)(=O)N1Cc1ccc([N+](=O)[O-])cc1` showed a pIC50 in the assay with Human betaherpesvirus 5 of 4.28. In addition, the CC50 in the assay on MRC5 was more than 53 µM.

In the assay with Human betaherpesvirus 5, `N#Cc1ccc(CN2c3ccccc3C(OCc3ccccc3)=NS2(=O)=O)cc1` showed a pIC50 of 4.54. In the assay with MRC5, this compound showed a CC50 of more than 62 µM.

Regarding `O=C1c2ccccc2N(Cc2ccc([N+](=O)[O-])cc2)S(=O)(=O)N1Cc1ccccc1`, the pIC50 with Human betaherpesvirus 5 is 5.10. The same compound showed a CC50 in the assay with MRC5 of more than 59 µM.

With `O=C1c2ccccc2N(CCc2ccccc2)S(=O)(=O)N1Cc1ccccc1`, in the assay on Human betaherpesvirus 5, the pIC50 is 5.12. Besides, the CC50 with MRC5 was more than 64 µM.

As for `O=C1c2ccccc2N(Cc2ccc(-c3ccccc3)cc2)S(=O)(=O)N1Cc1ccc(-c2ccccc2)cc1`, in the assay with Human betaherpesvirus 5, the pIC50 was 4.33. Further, the CC50 with MRC5 was more than 47 µM.

In turn, `O=C1c2ccccc2N(Cc2ccccc2Cl)S(=O)(=O)N1Cc1ccccc1Cl` gave a pIC50 in the assay with Human betaherpesvirus 5 of 4.48. Besides, the CC50 in the assay with MRC5 is more than 56 µM.

In the assay with Human betaherpesvirus 5, `O=C1c2ccccc2N(Cc2ccc(C(F)(F)F)cc2)S(=O)(=O)N1Cc1ccc(C(F)(F)F)cc1` showed a pIC50 of 4.82. Besides, the CC50 with MRC5 is more than 48 µM.

In the assay on Human betaherpesvirus 5, `O=S1(=O)N=C(OCc2ccc(Cl)c(Cl)c2)c2ccccc2N1Cc1ccc(Cl)c(Cl)c1` gave a pIC50 of 4.32. For the same compound, the CC50 in the assay on MRC5 was more than 48 µM.

`O=C1c2ccccc2N(Cc2ccccc2)S(=O)(=O)N1Cc1ccccc1`: the pIC50 in the assay on Human betaherpesvirus 5 was 5.28. In addition, the CC50 in the assay with MRC5 was more than 66 µM.

In the case of `COc1ccc(CN2c3ccccc3C(OCc3ccccc3)=NS2(=O)=O)cc1`, in the assay with Human betaherpesvirus 5, the pIC50 was 4.21. This compound yielded a CC50 with MRC5 of more than 61 µM.

`O=C1c2ccccc2N(Cc2ccc(C(F)(F)F)cc2)S(=O)(=O)N1Cc1ccccc1` gave a pIC50 with Human betaherpesvirus 5 of 5.48. In the assay on MRC5, the CC50 is more than 56 µM.

Take `O=C1c2ccccc2N(Cc2ccccc2Cl)S(=O)(=O)N1Cc1ccccc1`: in the assay on Human betaherpesvirus 5, the pIC50 is 5.32. The CC50 in the assay on MRC5 is more than 60 µM.

With `COc1ccc(CCN2c3ccccc3C(=O)N(Cc3ccccc3)S2(=O)=O)cc1`, in the assay on Human betaherpesvirus 5, the pIC50 is 5.40. This compound came in with a CC50 in the assay on MRC5 of more than 59 µM.

Regarding `O=[N+]([O-])c1ccc(COC2=NS(=O)(=O)N(Cc3ccc([N+](=O)[O-])cc3)c3ccccc32)cc1`, the pIC50 in the assay with Human betaherpesvirus 5 was 4.28. Further, the CC50 in the assay with MRC5 is more than 53 µM.

As for `O=C1c2ccccc2N(Cc2ccccc2-c2ccccc2)S(=O)(=O)N1Cc1ccccc1`, in the assay with Human betaherpesvirus 5, the pIC50 is 4.36. For the same compound, the CC50 in the assay with MRC5 is more than 55 µM.

`COc1ccc(C(=O)CN2c3ccccc3C(=O)N(Cc3ccccc3)S2(=O)=O)cc1` showed a pIC50 in the assay on Human betaherpesvirus 5 of 5.49. In the assay with MRC5, the CC50 is more than 57 µM.

Take `CC(C)CN1c2ccccc2C(=O)N(Cc2ccccc2)S1(=O)=O`: the pIC50 in the assay with Human betaherpesvirus 5 is 4.84. For the same compound, half-maximal cytotoxicity with MRC5 (CC50) was put at 72 µM.

In the assay on Human betaherpesvirus 5, `O=C1c2ccccc2N(CC2CCCCC2)S(=O)(=O)N1Cc1ccccc1` had a pIC50 of 4.81. This compound came in with a CC50 in the assay with MRC5 of more than 65 µM.

The compound `O=S1(=O)N=C(OCc2ccc(-c3ccccc3)cc2)c2ccccc2N1Cc1ccc(-c2ccccc2)cc1` showed a pIC50 in the assay with Human betaherpesvirus 5 of 4.33. For the same compound, in the assay with MRC5, the CC50 was more than 47 µM.

For the compound `O=C1c2ccccc2N(Cc2ccc(Cl)c(Cl)c2)S(=O)(=O)N1Cc1ccccc1`, the pIC50 in the assay with Human betaherpesvirus 5 was 5.40. Also, the CC50 in the assay on MRC5 was more than 56 µM.

`O=C1c2ccccc2N(Cc2ccc(Cl)c(Cl)c2)S(=O)(=O)N1Cc1ccc(Cl)c(Cl)c1`: in the assay on Human betaherpesvirus 5, the pIC50 was 4.82. In the assay on MRC5, the CC50 was more than 48 µM.

`O=C1c2ccccc2N(CCCc2ccccc2)S(=O)(=O)N1Cc1ccccc1` gave a pIC50 in the assay on Human betaherpesvirus 5 of 4.74. Moreover, the CC50 with MRC5 was more than 57 µM.

For `COc1ccc(CN2C(=O)c3ccccc3N(Cc3ccc(OC)cc3)S2(=O)=O)cc1`, the pIC50 in the assay with Human betaherpesvirus 5 is 4.24. Besides, in the assay with MRC5, the cytotoxic concentration (CC50) is more than 57 µM.

For `O=C1c2ccccc2N(Cc2ccc(Cl)cc2)S(=O)(=O)N1Cc1ccc(Cl)cc1`, the negative-log IC50 (pIC50) in the assay with Human betaherpesvirus 5 was 5.48. Also, in the assay with MRC5, the CC50 was more than 56 µM.
